# The entries come from a sample that favours hits as a whole.
# E-sel inducer: induces E-selectin expression in human endothelial cells. activation, % at 7.58 µM. 260,000 tested, 0.37% active. P16581. HUVEC E-selectin immunofluorescence imaging; normalized: neutral wells 0, TNF-alpha wells 100;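 active = mean E-selectin-positive cell signal at least 10% of the positive control, reached in at least 60% of replicates, without over 20% cell loss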
# Target sequence (P16581 whole entry, looked up): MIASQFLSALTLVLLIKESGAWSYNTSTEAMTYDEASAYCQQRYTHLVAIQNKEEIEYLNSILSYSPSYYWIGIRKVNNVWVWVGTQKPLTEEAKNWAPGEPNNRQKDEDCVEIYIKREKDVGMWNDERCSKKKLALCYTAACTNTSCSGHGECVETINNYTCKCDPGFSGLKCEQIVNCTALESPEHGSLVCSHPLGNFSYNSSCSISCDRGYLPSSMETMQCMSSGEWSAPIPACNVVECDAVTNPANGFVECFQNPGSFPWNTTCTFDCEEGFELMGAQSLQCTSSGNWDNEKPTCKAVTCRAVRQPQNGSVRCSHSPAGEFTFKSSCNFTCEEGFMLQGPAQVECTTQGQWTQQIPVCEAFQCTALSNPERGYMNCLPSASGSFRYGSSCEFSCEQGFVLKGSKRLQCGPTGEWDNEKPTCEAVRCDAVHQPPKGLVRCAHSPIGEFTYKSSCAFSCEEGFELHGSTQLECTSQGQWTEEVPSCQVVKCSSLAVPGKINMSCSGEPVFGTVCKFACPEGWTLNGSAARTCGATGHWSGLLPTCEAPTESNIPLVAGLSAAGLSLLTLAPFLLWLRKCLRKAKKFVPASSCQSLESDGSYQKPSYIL
#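 System: HUVEC, human umbilical vein endothelial cells; quantity: 3,000 cells/well; buffer or medium: EGM-2 medium, gelatin-coated wells; dosing: single-point compound dose; detection: immunofluorescence imaging; evaluation: % PE-positive cells; benchmarks: TNF-alpha, DMSO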
# Active calls of the source: *; ! = a repeat was not active.
SMILES,E-sel inducer
O=C(Cc1ccccc1)N1CC(=O)N2[C@H](CO)[C@H](c3ccc(C#Cc4ccccc4)cc3)[C@@H]2C1,-0.2
COc1ccc(S(=O)(=O)N(C)C[C@H]2Oc3ccc(NC(=O)Nc4ccc5c(c4)OCO5)cc3CC(=O)N([C@@H](C)CO)C[C@H]2C)cc1,79.3*
CO[C@@H]1CN(C)C(=O)c2ccc(NC(=O)C3CC3)cc2OC[C@@H](C)N(C(=O)NC(C)C)C[C@@H]1C,-0.2
CN1/C(=C\C=O)C(C)(C)c2ccccc21,2.9
O=C(NCC[C@H]1CC[C@H](NC(=O)C2CCCCC2)[C@@H](CO)O1)Nc1ccc(Cl)cc1,-0.7
O=C(N[C@H]1CC[C@@H](CC(=O)N2CCOCC2)O[C@H]1CO)c1ccc2c(c1)OCO2,0.3
CC(C)NC(=O)Nc1ccc2c(c1)CC(=O)N([C@H](C)CO)C[C@@H](C)[C@@H](CN(C)Cc1ccc(Cl)c(Cl)c1)O2,47.0*
CCCCCCOc1ccc(C(CC(N)=O)C(=O)O)cc1 (configuration not stated),79.7*
COc1ccc(NC(=O)Nc2cccc3c2O[C@@H](CN(C)CC2CC2)[C@H](C)CN([C@H](C)CO)C3=O)cc1,-0.1
COc1ccccc1-c1cnc2c(c1)C(=O)N([C@H](C)CO)C[C@@H](C)[C@H](CN(C)Cc1ccc(F)cc1)O2,0.2
Cn1nc(C(=O)N2CCN(c3ccccc3F)CC2)c2c1-c1ccccc1S(=O)(=O)C2,-0.1
C[C@H](CO)N1C[C@H](C)[C@H](CN(C)C(=O)Cc2ccncc2)Oc2cc(C#CC3CC3)ccc2S1(=O)=O,0.1
O=C(NC1CCCC1)[C@H]1[C@H](CO)[C@H]2Cn3c(ccc(-c4cccnc4)c3=O)[C@H]2N1CC1CC1,-1.8
O=C1c2ccccc2C(=O)C1c1ccc(Br)cc1,-0.3
COc1ccc(NC(=O)Nc2ccc3c(c2)CC(=O)N([C@H](C)CO)C[C@@H](C)[C@@H](CN(C)Cc2ccc(C(=O)O)cc2)O3)cc1,-2.1
Cc1nc(N2CCN(c3ccccn3)CC2)c2c(C)c(C(=O)Nc3ccc(F)cc3Cl)sc2n1,43.5*
C[C@H](CO)N1C[C@H](C)[C@@H](CN(C)S(C)(=O)=O)Oc2cc(-c3ccccc3)ccc2S1(=O)=O,0.0
COCCN(C(=O)c1csnn1)C(C(=O)NC1CCCCC1)c1ccccc1 (configuration not stated),-0.2
CN(CC(=O)NCCCc1ccccc1)Cc1ccc(Br)cc1,0.2
CCCNC(=O)C[C@@H]1C[C@@H]2c3cc(NC(=O)Cc4ccncc4)ccc3O[C@@H]2[C@@H](CO)O1,0.2
Cc1ccc(S(=O)(=O)N(C)C[C@@H]2Oc3ccc(NC(=O)Cc4ccccc4)cc3C(=O)N([C@@H](C)CO)C[C@@H]2C)cc1,2.4
CC(C)(C)S(=O)N1Cc2cc(C(=O)Nc3ccc(-c4ccccc4)cc3)nc(-c3cccc(-c4cccc(F)c4)c3)c2[C@@H]1CCO (some centres not stated),28.9*
CN1\C(=C/C=C/C=C/C=[N+](C)C)C(C)(C)c2ccccc21,187.8*
C[C@H](CO)N1C[C@H](C)[C@@H](CN(C)C)Oc2ccc(NC(=O)Nc3ccc4c(c3)OCO4)cc2CC1=O,2.6
COc1ccc(NC2CCCN(C(=O)c3csc(C(C)C)n3)C2)cc1OC (configuration not stated),78.6*
SMILES,E-sel inducer
Cc1ccc(S(=O)(=O)Nc2cc(-c3ccccc3)nn2C)cc1,-0.1
CCNC(=O)C[C@@H]1CC[C@@H]2[C@H](COc3ccc(NC(=O)Cc4cccs4)cc3C(=O)N2C)O1,0.1
O=C(Cc1ccccc1)N[C@H]1C=C[C@@H](CC(=O)N2CCOCC2)O[C@H]1CO,0.0
CC(C)(C)c1cc(-c2ccccc2)no1,4.2
CC1=NN(C(N)=S)C(=O)C1N=Nc1ccccc1 (configuration not stated),5.4
C[C@@H]1CN([C@H](C)CO)C(=O)Cc2cc(NC(=O)CCC(F)(F)F)ccc2O[C@@H]1CN(C)C(=O)NC1CCCCC1,0.3
O=C(CCC(=O)N1CCOCC1)Nc1ccc(Cl)c(Cl)c1,85.2*
NS(=O)(=O)c1ccc(NC(=O)CN2C(=O)CCC2=O)cc1,-0.3
CCCN(C)C[C@H]1Oc2ncc(-c3cccnc3)cc2C(=O)N([C@H](C)CO)C[C@@H]1C,-0.6
CC=Cc1ccc2n(c1=O)C[C@@H]1[C@@H](CO)[C@H](C(=O)N3CCCCC3)N(CC3CC3)[C@H]21 (mixture of isomers),-0.1
C[C@@H]1CN([C@H](C)CO)C(=O)c2cc(NC(=O)C3CCCCC3)ccc2O[C@@H](C)CCCCO[C@@H]1CN(C)C(=O)Cc1ccccc1,-0.1
C[C@H](CO)N1C[C@H](C)[C@@H](CN(C)Cc2ccc(C(=O)O)cc2)Oc2ncc(C3=CCCCC3)cc2C1=O,-0.2
CC(C)NC(=O)N[C@@H]1C=C[C@@H](CC(=O)NCc2ccc(Oc3ccccc3)cc2)O[C@@H]1CO,0.7
C[C@H](CO)N1C[C@H](C)[C@@H](CN(C)Cc2ccc(C(=O)O)cc2)Oc2ccc(NS(=O)(=O)c3ccccc3)cc2CC1=O,0.2
O=C(O)c1c(C(=O)O)c(-c2ccc(F)cc2)n2c1CCC2,14.9
Cc1ccc(S(=O)(=O)N(C)C[C@H]2OCCCC[C@H](C)Oc3ccc(N(C)C)cc3C(=O)N([C@@H](C)CO)C[C@@H]2C)cc1,0.0
C[C@@H]1CN([C@H](C)CO)C(=O)c2cc(NS(=O)(=O)c3cccs3)ccc2O[C@@H]1CN(C)Cc1ccc2c(c1)OCO2,0.1
CC(C)(C)[S@](=O)N1Cc2cc(C(=O)O)nc(-c3cccc(-c4cccc(F)c4)c3)c2[C@@H]1CCO,-0.2
COc1ccc2c3c(n(C)c2c1)[C@@H](CO)N(C(=O)C1CCCC1)CC31CCN(C(=O)CC2CC2)CC1,0.4
C[C@@H]1CN([C@H](C)CO)C(=O)c2cccc(NC(=O)Nc3ccccc3)c2O[C@H]1CN(C)C(=O)NC1CCCCC1,0.4
Cc1nc(N2CCN(c3ccccn3)CC2)c2c(C)c(C(=O)Nc3ccc(F)cc3F)sc2n1,1.7
CO[C@H]1CN(C)C(=O)c2ccc(NS(=O)(=O)c3ccc(C)cc3)cc2OC[C@H](C)NC[C@@H]1C,0.0
C[C@@H]1CCCCO[C@@H](CN(C)Cc2ccc(Cl)c(Cl)c2)[C@H](C)CN([C@H](C)CO)C(=O)c2cc(NC(=O)NC3CCCCC3)ccc2O1,0.1
O=C(NC1CCCC1)C(c1ccccc1)N(C(=O)c1csnn1)c1ccccc1F (configuration not stated),-0.1
O=C(COC(=O)Cc1ccc(Cl)cc1Cl)NCCC1=CCCCC1,0.0
SMILES,E-sel inducer
CC(C)NC(=O)N(C)C[C@@H]1Oc2ccc(NS(=O)(=O)c3ccc(Cl)cc3)cc2C(=O)N([C@@H](C)CO)C[C@@H]1C,0.2
COc1ccc2c3c([nH]c2c1)[C@H](CO)N(Cc1nccs1)CC31CCN(C(=O)C2CCOCC2)CC1,0.1
Cc1ccc(C(C(=O)NC2CCCCC2)N(C(=O)c2csnn2)C2CC2)cc1 (configuration not stated),1.1
CO[C@H]1CN(C)C(=O)c2ccc(NC(C)=O)cc2OC[C@H](C)N(C(=O)C2CCC2)C[C@@H]1C,-0.2
O=C(NC1CCCCC1)C(c1ccccc1)N(C(=O)c1csnn1)C1CCCC1 (configuration not stated),0.0
CO[C@@H](CN(C)C(=O)Nc1ccc(C(F)(F)F)cc1)[C@H](C)CN(Cc1ccccc1Cl)[C@@H](C)CO,0.3
CCc1ccc(C(C(=O)NC2CCCCC2)N(C(=O)c2csnn2)C2CC2)cc1 (configuration not stated),39.1*
C[C@@H]1CN([C@H](C)CO)C(=O)Cc2cc(NC(=O)Nc3ccc4c(c3)OCO4)ccc2O[C@H]1CN(C)Cc1ccc(Cl)c(Cl)c1,299.9*

# Assay outcomes: PubChem, Broad Institute
